Yeast growth inh: reduces growth of yeast BB579 in restrictive medium; S. cerevisiae BB579 growth, OD615, 48 h; inhibition, % at 10 µM; 0.51% of 140,000 active; AID 804;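 active means inhibition above a set limit, 3 SD over the mean compound inhibition, cut at about 44% in these data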
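Material: Saccharomyces cerevisiae DeaD strain BB579, replicative lifespan model yeast; buffer or medium: CSMM-D restrictive synthetic medium containing dextrose (glucose); compound: 10 µM single dose, DMSO 0.25%; timing: 48 h compound exposure at 30 °C after 4 h preincubation; signal: turbidity as optical density at 615 nm; benchmarks: positive control amphotericin B 10 µg/mL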
sdo1 growth: compounds rescuing growth of sdo1-depleted yeast, bone marrow failure model; S. cerevisiae sdo1-depleted JHY4D growth rescue, OD600 30 h; hits give high values; pdr5 snq2 efflux-pump mutant strain; z-score at 10 µM; 0.21% of 140,000 active;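 active means z-score above 3 at both the 24 hr and the 30 hr optical density reads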
Yeast life ext: yeast lifespan extension | S. cerevisiae growth with nicotinamide, OD615; deaD strain in restrictive glucose medium | AID 775 | inhibition of the nicotinamide effect, % at 10 µM | 0.68% of 130,000 active;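 active means inhibition above a set limit, placed 3 SD over the median of all compounds, cut at about 26% in these data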
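Test system – modified budding yeast, DeaD strain · Compound – single dose 10 µM compound, 0.25% DMSO · Times – culture preincubation 4 h, compound exposure 48 h, both 30 °C · Detection – optical density (absorbance) at 615 nm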
RAM network inh: inhibitors of the yeast RAM network | AID 868 | S. cerevisiae dse1pr::URA3 reporter, 5-FOA growth OD615, 2 d; analog-sensitive cbk1-as2 kinase mutant strain | inhibition, % at 50 µM | 1.8% of 190,000 active;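 active means inhibition above a set limit, 3 SD over mean compound inhibition, cut at about 8.4% in these data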;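 further: inhibition rescues growth on 5-FOA so higher OD means more RAM inhibition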
Large screens that a line does not name were inactive. Only some compounds are listed: those with a hit (about 2.7% of all), similar ones and a draw of the others.

COc1cc(-c2nc3c(c(C)nn3-c3ccccc3)c3cc(OC)c(OC)cc23)ccc1O	RAM network inh 8.9
COc1ccc(C(=O)Nn2c(SCC(=O)N3CCC(C)CC3)nc3ccccc3c2=O)cc1	none
CCOCc1nnc(NC(=O)C2c3ccccc3Oc3ccccc32)s1	none (no result: Yeast growth inh, sdo1 growth, Yeast life ext)
CCOC(=O)CN(C(=O)CSc1nnc2c(n1)[nH]c1c(C)cc(C)cc12)c1ccccc1	RAM network inh 8.9
Cc1ccc(-c2cc(-c3ccccc3Cl)[nH]n2)c(O)c1	Yeast growth inh 92
CCCc1nc(Nc2nc3ccccc3o2)nc(C)c1C(=O)OCC	RAM network inh 11
CCOC(=O)C1CCN(Cc2cc(C(C)(C)C)c(O)c(C(C)(C)C)c2)CC1	none (no result: Yeast growth inh, sdo1 growth, Yeast life ext)
COc1ccc(C(=O)/C=C/Nc2ccc(C)cn2)cc1OC	Yeast growth inh 52 (no result: Yeast life ext)
COc1ccc(NC(=O)N2CCCC(c3nc(-c4ccc(OC)cc4)no3)C2)cc1 (stereo not drawn)	none (no result: Yeast growth inh, sdo1 growth, Yeast life ext)
Fc1ccc(OCc2nc(-c3ccncc3)n[nH]2)cc1	none (no result: Yeast growth inh, sdo1 growth, Yeast life ext)
Fc1ccc(C2=NN(c3ccccc3)C(c3ccco3)C2)cc1 (stereo not drawn)	none (no result: Yeast growth inh, sdo1 growth, Yeast life ext)
CSc1cccc(NC(=O)CCCOc2ccc(Cl)cc2Cl)c1	RAM network inh 11
CC1CCN(C(=O)c2ccc(S(=O)(=O)N(C)C)cc2)C(C)C1 (stereo not drawn)	none
O=C(O)c1cc2nc(-c3ccccc3)cc(C(F)(F)F)n2n1	Yeast life ext 57
CN1CCN(C2=Cc3ccc(Cl)cc3Sc3ccc(F)cc32)CC1	Yeast growth inh 86 (no result: Yeast life ext)
O=C(Nc1cc(F)ccc1F)C1CCCO1 (stereo not drawn)	none
CCOC(=O)c1c(NC(=O)C(Sc2ccccc2)c2ccccc2)sc(C(=O)N(C)C)c1C (stereo not drawn)	RAM network inh 10
COCCn1c(SCC(=O)Nc2nnc(C)s2)nnc1-c1ccncc1	none
CCN1C(=O)CSC1=NC12CC3CC(CC(C3)C1)C2	none
Cc1cccc(C(=O)NNS(=O)(=O)c2ccccc2)c1O	none (no result: Yeast growth inh, sdo1 growth, Yeast life ext)
Fc1ccc(-c2nc3ccncc3[nH]2)cc1	none
CSc1nc(N2CCCC2)c2c(c1C#N)CC(C)(C)OC2	none
CC(=O)NC1(c2ccccc2)CCN(Cc2nnnn2C(C)(C)C)CC1	none
O=C(COC(=O)Cc1ccc(Cl)cc1Cl)Nc1ccc(OC(F)F)cc1	RAM network inh 10
COCCNC(=O)CSc1ccc(Cl)cc1	none (no result: Yeast growth inh, sdo1 growth, Yeast life ext)
CC1=C/C(=N\OS(=O)(=O)c2ccccc2)C(C)=CC1=O	Yeast growth inh 100
CNc1ccc(/C=C/C(=O)c2ccc3c(c2)OCCO3)cc1[N+](=O)[O-]	RAM network inh 9.0
CCOc1c(Br)cc(/C=C2/SC(=O)N(CC(=O)N3CCCC3)C2=O)cc1OC	none
O=C1CN(CC(=O)N2CCCCC2)c2ccccc2O1	Yeast growth inh 46
CN(C)C(CNC(=O)c1cc(S(=O)(=O)N(C)c2ccccc2)ccc1Cl)c1cccs1 (stereo not drawn)	none (no result: Yeast growth inh, sdo1 growth, Yeast life ext)
C[C@H](NC(=O)c1nc[nH]c1C(=O)N[C@@H](Cc1ccccc1)C(=O)OC(C)(C)C)c1ccccc1	none (no result: Yeast growth inh, sdo1 growth, Yeast life ext)
Nc1cccc(-n2nncc2-c2ccccc2)c1	none
Cc1ccc(NC(=O)OCc2cc(-c3ccccc3)on2)cc1	RAM network inh 9.9 (no result: Yeast growth inh, sdo1 growth, Yeast life ext)
C=CCNC(=S)N/N=C(\C)c1ccccn1	Yeast growth inh 93
CCCSc1nc(C)c(-c2csc(C(C#N)=C3CCCC3)n2)cc1C#N	RAM network inh 8.9
O=C1/C(=C/c2cccnc2)CC/C1=C\c1cccnc1	none (no result: Yeast growth inh, sdo1 growth, Yeast life ext)
COc1cccc(/C=N/n2c(C)nc3ccccc32)c1OC	none
O=C(O)c1c[nH]c(=S)n1-c1ccc(F)cc1	Yeast life ext 103
Cc1cc(O)c(/C=N/Nc2cccc(Cl)c2)c(=O)o1	Yeast growth inh 98
COc1ccc(CN(C)CC(=O)Nc2ccccc2C(F)(F)F)c(OC)c1	none
CC(=O)N1CCN(CCN=CC2=C(O)CC(c3ccc(Cl)cc3)CC2=O)CC1 (stereo not drawn)	none
CN([C@@H](Cc1ccc(OS(=O)(=O)c2cccc3cnccc23)cc1)C(=O)N1CCN(c2ccccc2)CC1)S(=O)(=O)c1cccc2cnccc12	RAM network inh 9.2
Cc1cccc(NC(=O)CC2SC(=O)N(c3ccccc3)C2=O)c1 (stereo not drawn)	Yeast growth inh 50
CCCCCCCC(=O)N/N=C(\C)c1cccnc1	none (no result: Yeast life ext)
CC(=O)Nc1ccc(C(=O)OCC(=O)N(Cc2ccccc2)C(C)(C)C)cc1	Yeast life ext 54
CCCOc1ccc(C(=O)NNC(=S)NC(=O)CC)cc1	none
CCNC(=S)N(Cc1ccco1)Cc1cc2cc(OCC)ccc2[nH]c1=O	RAM network inh 9.7 (no result: Yeast growth inh, sdo1 growth, Yeast life ext)
O=C(/C=C/c1ccccc1)C1C(=O)c2ccccc2C1=O	Yeast life ext 43
COC(=O)Cc1ccc(NC(=S)NCc2ccccc2OC)cc1	none (no result: Yeast growth inh, sdo1 growth, Yeast life ext)
CCC(=O)NCCCCCCNC(=O)CC	none
CCC1C/C(=C\c2cccnc2)C(=O)/C(=C/c2cccnc2)C1 (stereo not drawn)	Yeast life ext 84
CCOC(=O)/C(C#N)=C/c1cc2ccc(C)cc2nc1Cl	Yeast life ext 32
CCN(CC)S(=O)(=O)c1ccc2oc(C(=O)N3CCc4ccccc4C3)c(C)c2c1	none
Cc1cccc(/C=c2\s/c(=C\C(=O)C(C)(C)C)[nH]c2=O)c1	none
O=C(CSc1nc(-c2ccccc2Cl)ns1)c1ccc(Cl)cc1	RAM network inh 11
Cc1cc(C)cc(-n2c(C)cc(C=C(C#N)C#N)c2C)c1	none
Cc1ccc(C)c(S(=O)(=O)N/N=C/c2ccc(F)cc2)c1	none (no result: Yeast growth inh, sdo1 growth, Yeast life ext)
CC(=O)Nc1ccc(C(=O)OCc2ccccc2Br)cc1	RAM network inh 8.8 (no result: Yeast growth inh, sdo1 growth, Yeast life ext)
CCOC(=O)c1cn(-c2nc(-c3ccc(Cl)c(Cl)c3)cs2)c2c(F)c(N3CCOCC3)c(F)cc2c1=O	RAM network inh 9.7
COc1cc(/C=c2\s/c(=C\C(=O)C(C)(C)C)[nH]c2=O)cc(OC)c1OC	RAM network inh 8.8 (no result: Yeast growth inh, sdo1 growth, Yeast life ext)
CCc1cccc2sc(NC(=O)c3ccc(N4C(=O)CCC4=O)cc3)nc12	none
CCN(CC)Cc1c(O)c(Cl)cc2c(C)cc(=O)oc12	none (no result: Yeast growth inh, sdo1 growth, Yeast life ext)
Cc1sc2nc(SCC(=O)C(C)(C)C)n(Cc3ccco3)c(=O)c2c1C	none
Cc1cc(O)c(/C=N/Nc2ccccc2Cl)c(=O)o1	Yeast growth inh 98
CC(=O)N1CCN(c2ccc(NC(=O)COc3ccc(Cl)cc3Cl)cc2)CC1	RAM network inh 10
O=C(Nc1ccc(S(=O)(=O)Nc2nccs2)cc1)c1cc(-c2ccccc2)nc2ccccc12	none
CCN(CC)c1nc(-c2ccccc2)nc2c1sc(=S)n2CC	RAM network inh 9.8 (no result: Yeast growth inh, sdo1 growth, Yeast life ext)
COc1ccc(Oc2ccc(/C=C/C(=O)c3ccc(O)cc3)cc2[N+](=O)[O-])cc1	RAM network inh 11
COC(=O)C1C(=O)C(C(=O)/C=C/c2ccccc2)C(=O)CC1(C)C (stereo not drawn)	none (no result: Yeast growth inh, sdo1 growth, Yeast life ext)
CCOC(=O)c1sc(=S)n(-c2ccccc2)c1SC	none
O=C(Nc1cccnc1)c1ccc(S(=O)(=O)c2ccc(Cl)cc2)cc1	none (no result: Yeast growth inh, sdo1 growth, Yeast life ext)
Cc1ccc(C(=O)NNC2CC(=O)N(c3ccc4c(c3)OCCO4)C2=O)cc1 (stereo not drawn)	none (no result: Yeast growth inh, sdo1 growth, Yeast life ext)
C=CCn1c(CCCOc2ccc(Cl)cc2Cl)nnc1SCC(=O)Nc1nccs1	RAM network inh 8.9
